# In ChEMBL document CHEMBL1146563, “CT2108A and B: New fatty acid synthase inhibitors as antifungal agents” (J Nat Prod, 2003):
# The source made the active and inactive calls. The calls are words filed in the database; no cut-off is given here.
# Tests used:
# [1] = test system: Cryptococcus neoformans; assay: Antifungal activity against Cryptococcus neoformans after 24 hrs; assay type: functional
# In short: (§1)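 Minimum inhibitory concentration against clinical isolates, read at 24 h and at 48 h. Isolates tested: C. albicans 4, C. tropicalis 1, C. lusitaniae 3, C. guilliermondii 1, C. krusei 3, C. glabrata 3, C. parapsilosis 4, C. dubliniensis 2, S. cerevisiae 4, Cryptococcus neoformans 2, Cryptococcus laurentii 2.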
# [2] = test system: Candida parapsilosis; assay: Antifungal activity against Candida parapsilosis after 48 hrs; assay type: functional; settings: Lodderomyces parapsilosis; in short: as §1
# [3] = test system: Pichia kudriavzevii; assay: Antifungal activity against Candida krusei after 48 hrs; assay type: functional; in short: as §1
# [4] = test system: Candida tropicalis; assay: Antifungal activity against Candida tropicalis after 48 hrs; assay type: functional; in short: as §1
# [5] = test system: Candida albicans; assay: Antifungal activity against Candida albicans assessed as clear zone of inhibition by disk diffusion assay; assay type: functional
# In short: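 Disk diffusion on C. albicans; the zone of inhibition is measured in mm.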
# [6] = test system: Candida albicans; assay: Antifungal activity against Candida albicans after 24 hrs; assay type: functional; in short: as §1
# [7] = test system: Saccharomyces cerevisiae; assay: Antifungal activity against Saccharomyces cerevisiae after 48 hrs; assay type: functional; in short: as §1
# [8] = test system: Meyerozyma guilliermondii; assay: Antifungal activity against Candida guilliermondii after 24 hrs; assay type: functional; in short: as §1
# [9] = test system: Candida albicans; assay: Antifungal activity against Candida albicans after 48 hrs; assay type: functional; in short: as §1
# [10] = test system: Papiliotrema laurentii; assay: Antifungal activity against Cryptococcus laurentii after 24 hrs; assay type: functional; in short: as §1
# [11] = test system: Candida parapsilosis; assay: Antifungal activity against Candida parapsilosis after 24 hrs; assay type: functional; settings: Lodderomyces parapsilosis; in short: as §1
# [12] = test system: Candida dubliniensis; assay: Antifungal activity against Candida dubliniensis after 24 hrs; assay type: functional; in short: as §1
# [13] = test system: Clavispora lusitaniae; assay: Antifungal activity against Candida lusitaniae after 24 hrs; assay type: functional; in short: as §1
# [14] = target: Fatty acid synthase (Homo sapiens, UniProt P49327); assay: Inhibition of FAS in human ZR-75-1 cells by spectrophotometry; assay type: cell-based
# Chain of Fatty acid synthase (P49327 whole entry): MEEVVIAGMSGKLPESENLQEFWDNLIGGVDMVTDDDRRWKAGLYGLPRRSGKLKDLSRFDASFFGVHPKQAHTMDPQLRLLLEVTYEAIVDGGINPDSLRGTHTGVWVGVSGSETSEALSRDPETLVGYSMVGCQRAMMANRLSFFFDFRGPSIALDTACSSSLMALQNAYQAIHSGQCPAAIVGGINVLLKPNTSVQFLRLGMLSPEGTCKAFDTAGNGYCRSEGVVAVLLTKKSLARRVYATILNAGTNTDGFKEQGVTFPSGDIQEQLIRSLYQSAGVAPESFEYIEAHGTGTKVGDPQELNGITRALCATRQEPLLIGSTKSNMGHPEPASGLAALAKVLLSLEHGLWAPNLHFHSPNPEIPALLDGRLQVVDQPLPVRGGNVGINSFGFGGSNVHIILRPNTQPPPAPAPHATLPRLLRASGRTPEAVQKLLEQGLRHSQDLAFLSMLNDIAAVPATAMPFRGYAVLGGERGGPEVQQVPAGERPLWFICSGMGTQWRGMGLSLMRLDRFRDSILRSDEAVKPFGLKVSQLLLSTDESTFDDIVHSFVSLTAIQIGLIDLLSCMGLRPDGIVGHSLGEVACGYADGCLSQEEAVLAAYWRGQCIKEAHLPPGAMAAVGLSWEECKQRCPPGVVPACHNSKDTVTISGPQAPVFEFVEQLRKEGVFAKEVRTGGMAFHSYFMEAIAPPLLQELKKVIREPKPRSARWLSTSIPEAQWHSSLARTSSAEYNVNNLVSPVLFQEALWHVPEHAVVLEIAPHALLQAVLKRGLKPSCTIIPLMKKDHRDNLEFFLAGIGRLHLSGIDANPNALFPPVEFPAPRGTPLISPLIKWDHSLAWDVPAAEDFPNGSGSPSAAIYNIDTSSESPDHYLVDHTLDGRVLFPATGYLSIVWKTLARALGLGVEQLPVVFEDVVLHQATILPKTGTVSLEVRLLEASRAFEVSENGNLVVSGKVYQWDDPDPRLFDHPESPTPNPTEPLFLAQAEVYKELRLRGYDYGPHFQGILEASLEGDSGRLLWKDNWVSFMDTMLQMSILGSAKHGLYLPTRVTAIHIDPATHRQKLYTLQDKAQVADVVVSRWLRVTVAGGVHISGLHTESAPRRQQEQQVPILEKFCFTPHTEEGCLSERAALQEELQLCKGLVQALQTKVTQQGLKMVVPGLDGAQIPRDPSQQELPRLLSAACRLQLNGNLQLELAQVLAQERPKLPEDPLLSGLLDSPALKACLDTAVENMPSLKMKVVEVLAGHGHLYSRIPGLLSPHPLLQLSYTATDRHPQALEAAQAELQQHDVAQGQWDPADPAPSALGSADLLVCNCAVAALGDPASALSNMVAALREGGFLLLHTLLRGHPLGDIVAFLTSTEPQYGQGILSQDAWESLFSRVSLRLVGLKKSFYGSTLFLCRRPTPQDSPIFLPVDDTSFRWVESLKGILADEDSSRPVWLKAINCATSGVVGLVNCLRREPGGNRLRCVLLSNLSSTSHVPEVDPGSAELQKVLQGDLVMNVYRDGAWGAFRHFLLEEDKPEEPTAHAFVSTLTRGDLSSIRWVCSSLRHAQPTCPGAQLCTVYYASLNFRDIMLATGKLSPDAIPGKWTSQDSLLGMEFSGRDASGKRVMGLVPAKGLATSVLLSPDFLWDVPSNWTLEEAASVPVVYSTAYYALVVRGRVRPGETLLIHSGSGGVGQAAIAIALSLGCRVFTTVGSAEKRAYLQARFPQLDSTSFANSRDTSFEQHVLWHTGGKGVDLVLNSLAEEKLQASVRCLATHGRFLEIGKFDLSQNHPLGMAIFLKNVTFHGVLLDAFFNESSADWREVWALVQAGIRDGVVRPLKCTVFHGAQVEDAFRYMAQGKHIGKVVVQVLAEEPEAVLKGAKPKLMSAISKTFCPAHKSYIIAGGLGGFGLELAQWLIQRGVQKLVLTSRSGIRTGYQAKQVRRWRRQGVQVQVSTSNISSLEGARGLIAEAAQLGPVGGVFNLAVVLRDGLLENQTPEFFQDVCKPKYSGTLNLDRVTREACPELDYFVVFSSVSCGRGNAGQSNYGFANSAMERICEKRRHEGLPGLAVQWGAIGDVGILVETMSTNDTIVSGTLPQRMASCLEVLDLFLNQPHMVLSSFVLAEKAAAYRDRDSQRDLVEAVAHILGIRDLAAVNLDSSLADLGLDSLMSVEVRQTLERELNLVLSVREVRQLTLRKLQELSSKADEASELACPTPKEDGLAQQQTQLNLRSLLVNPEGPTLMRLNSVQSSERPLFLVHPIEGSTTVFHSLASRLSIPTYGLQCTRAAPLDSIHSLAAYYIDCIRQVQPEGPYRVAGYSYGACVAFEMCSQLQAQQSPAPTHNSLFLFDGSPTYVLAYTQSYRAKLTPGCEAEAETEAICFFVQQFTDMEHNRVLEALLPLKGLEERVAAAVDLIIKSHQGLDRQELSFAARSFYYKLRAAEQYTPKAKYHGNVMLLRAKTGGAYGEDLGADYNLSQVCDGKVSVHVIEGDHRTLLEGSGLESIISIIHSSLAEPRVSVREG
# [15] = test system: Candida dubliniensis; assay: Antifungal activity against Candida dubliniensis after 48 hrs; assay type: functional; in short: as §1
# [16] = test system: Nakaseomyces glabratus; assay: Antifungal activity against Candida glabrata after 48 hrs; assay type: functional; in short: as §1
# [17] = test system: Candida albicans; assay: Antifungal activity against Candida albicans by microdilution spectrophotometric method; assay type: functional
# [18] = test system: Pichia kudriavzevii; assay: Antifungal activity against Candida krusei after 24 hrs; assay type: functional; in short: as §1
# [19] = test system: Saccharomyces cerevisiae; assay: Antifungal activity against Saccharomyces cerevisiae after 24 hrs; assay type: functional; in short: as §1
# [20] = test system: Nakaseomyces glabratus; assay: Antifungal activity against Candida glabrata after 24 hrs; assay type: functional; in short: as §1
# [21] = test system: Papiliotrema laurentii; assay: Antifungal activity against Cryptococcus laurentii after 48 hrs; assay type: functional; in short: as §1
# [22] = test system: Cryptococcus neoformans; assay: Antifungal activity against Cryptococcus neoformans after 48 hrs; assay type: functional; in short: as §1
# [23] = test system: Meyerozyma guilliermondii; assay: Antifungal activity against Candida guilliermondii after 48 hrs; assay type: functional; in short: as §1
# [24] = Inhibition of Candida albicans SC5314 FAS by spectrophotometry
# [25] = test system: Candida albicans; assay: Antifungal activity against Candida albicans by microdilution spectrophotometric method in presence of mysteric acid; assay type: functional
# In short: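 Growth inhibition of C. albicans in a medium supplemented with 1.0% Tween 40 and 0.03% mysteric acid (long-chain fatty acids).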
# [26] = test system: Clavispora lusitaniae; assay: Antifungal activity against Candida lusitaniae after 48 hrs; assay type: functional; in short: as §1
# [27] = test system: Candida tropicalis; assay: Antifungal activity against Candida tropicalis after 24 hrs; assay type: functional; in short: as §1
# [28] = test system: Candida albicans; assay: Antifungal activity against Candida albicans assessed as hazy zone of inhibition by disk diffusion assay; assay type: functional
# In short: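 Disk diffusion on C. albicans; the zone of growth inhibition around the disk is read and reported as diameter in mm.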
MIC [1] [µg/mL],MIC [2] [µg/mL],MIC [3] [µg/mL],MIC [6] [µg/mL],MIC [7] [µg/mL],MIC [8] [µg/mL],MIC [9] [µg/mL],MIC [11] [µg/mL],MIC [12] [µg/mL],MIC [13] [µg/mL],IC50 [14] [µM],MIC [15] [µg/mL],MIC [16] [µg/mL],MIC [17] [µg/mL],MIC [18] [µg/mL],MIC [19] [µg/mL],IC50 [24] [µg/mL],MIC [25] [µg/mL],SMILES,inhibition zone (IZ) [5] [mm],MFC [17] [µg/mL],also measured
< 1.6,50,50,7.8,25,< 1.6,7.8,14.8,12.5,16.3,> 2700,12.5,50,3.13,25,8.2,250,50,C/C=C/C=C/C=C/C1=CC2=CC(=O)[C@](C)(OC(=O)C[C@H](C)O)C(=O)C2=CO1,10,6.25,MIC [4]: 6.25 µg/mL; MIC [10]: < 1.6 µg/mL; MIC [20]: 25 µg/mL; MIC [21]: < 1.6 µg/mL; MIC [22]: < 1.6 µg/mL; MIC [23]: 1.6 µg/mL; MIC [26]: 41.6 µg/mL; MIC [27]: 6.25 µg/mL
25,62.5,25,3.9,20.3,< 1.6,7.8,15.6,9.4,8.3,> 2590,18.8,83.3,6.25,12.5,5.9,160,50,C/C=C/C=C/C=C/C1=CC2=CC(=O)[C@](C)(OC(=O)C[C@H](C)O)C(=O)C23OC3O1 (stereo not given in full),8,25,Activity [10]: Active; MIC [20]: 29.2 µg/mL; MIC [21]: 6.25 µg/mL; MIC [22]: 3.12 µg/mL; MIC [23]: 1.6 µg/mL; MIC [26]: 37.5 µg/mL

SMILES,MIC [1] [µg/mL],MIC [2] [µg/mL],MIC [3] [µg/mL],MIC [6] [µg/mL],MIC [7] [µg/mL],MIC [8] [µg/mL],MIC [9] [µg/mL],MIC [11] [µg/mL],MIC [12] [µg/mL],MIC [13] [µg/mL],IC50 [14] [µM],MIC [15] [µg/mL],MIC [16] [µg/mL],MIC [17] [µg/mL],MIC [18] [µg/mL],MIC [19] [µg/mL],IC50 [24] [µg/mL],MIC [25] [µg/mL],inhibition zone (IZ) [5] [mm],MFC [17] [µg/mL],also measured
C/C=C/C/C=C/CCC(=O)[C@H]1O[C@H]1C(N)=O [CERULENIN],,,,,,,,,,,2.24,,,5,,,0.5,> 1000,,5,inhibition zone (IZ) [28]: 20 mm
